Assay outcomes deposited in PubChem by Broad Institute.
This is a sample that favours compounds with a hit; in the whole collection about 1.4% have one here.
GSK3 alpha inh: inhibitors of human GSK-3 alpha kinase; AID 2650; inhibition, % at 10 µM; P49840; 320,000 compounds, 0.1% hits; ADP-Glo luminescence, 60 min;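 active means more than half of replicates show inhibition above 20%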;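 further: GST-tagged GSK-3 alpha with peptide substrate and 25 µM ATP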
GSK3B inh: blocks human GSK3beta kinase activity; GST-GSK3beta kinase, ADP-Glo luminescence, 60 min; stronger effect = lower value; activity score (negative = inhibition), % at 10 µM; 300,000 compounds, 0.038% hits; AID 2097;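 active means more than half of replicate wells score below -50%, meaning over 50% inhibition versus plate controls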
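Test system – GST-tagged human GSK3beta kinase, cell-free · Incubation – 60 min enzyme reaction, room temperature · Signal – ADP-Glo luminescence · Also added – peptide substrate and ATP at 25 µM · Controls – DMSO neutral wells and GW8510 at 20 µM as positive · Buffer or medium – Tris/MgCl2 kinase buffer · Measure – Luminescence-derived activity versus plate DMSO and GW8510 wells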
HIV Env fusion: blocks HIV Env-driven cell-cell fusion | HeLa-JRFL Env/CEM21 cell fusion, luciferase | inhibition, % at 12.3 µM | 360,000 compounds, 1.1% hits | AID 651610;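 active means mean replicate inhibition score of at least 50 and every replicate individually at or above 50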
STK33 inh: human STK33 kinase inhibition | Q9BYT3 | purified STK33, MBP phosphorylation, ADP-Glo luminescence | inhibition, % at 10 µM | 320,000 compounds, 0.073% hits | AID 2661;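 active means inhibition at or above 25%, using the most active replicate where run in duplicate; inactive means inhibition below 25%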
INS-1E GSIS act: primary screen for activators of insulin secretion dependent on glucose, INS-1E cells, GLuc reporter luminescence; activation, % at 16.6 µM; 370,000 compounds, 0.61% hits; INS-1E GLuc reporter insulin secretion, 2-3 h;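 active means lowest replicate activation of at least 40%, so every replicate reaches that level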
CDK5 inh: inhibitors of human CDK5/p35 kinase | Recombinant CDK5/p35, ADP-Glo luminescence, 60 min | inhibition, % at 10 µM | 330,000 compounds, 0.01% hits | AID 488839;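 active means highest replicate inhibition of at least 50% and at least 75% of replicates reaching 50%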
Target sequence (Q00535 whole entry, looked up): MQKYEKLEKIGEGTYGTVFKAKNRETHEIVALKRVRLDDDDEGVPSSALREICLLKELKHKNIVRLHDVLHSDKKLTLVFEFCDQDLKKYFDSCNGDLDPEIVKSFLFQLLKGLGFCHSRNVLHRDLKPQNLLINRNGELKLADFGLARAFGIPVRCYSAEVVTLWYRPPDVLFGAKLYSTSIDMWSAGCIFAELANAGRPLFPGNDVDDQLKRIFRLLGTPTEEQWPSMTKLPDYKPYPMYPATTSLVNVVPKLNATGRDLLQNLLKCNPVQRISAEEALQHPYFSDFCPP
Target sequence (Q15078 whole entry, looked up): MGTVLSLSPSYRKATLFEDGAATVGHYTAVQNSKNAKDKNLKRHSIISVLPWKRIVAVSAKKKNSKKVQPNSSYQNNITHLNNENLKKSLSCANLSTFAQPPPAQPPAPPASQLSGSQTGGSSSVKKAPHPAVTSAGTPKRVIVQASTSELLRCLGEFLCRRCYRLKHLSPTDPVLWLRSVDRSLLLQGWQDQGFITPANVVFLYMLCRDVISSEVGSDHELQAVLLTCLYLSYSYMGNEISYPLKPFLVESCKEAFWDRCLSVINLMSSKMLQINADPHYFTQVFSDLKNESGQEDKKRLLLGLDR
Numbers stand for hits; n = inactive; u = inconclusive; x = no result shown; [ ] = another dose, or the depositor's remark.

SMILES	GSK3 alpha inh	GSK3B inh	HIV Env fusion	STK33 inh	INS-1E GSIS act	CDK5 inh
Cc1cc([N+](=O)[O-])ccc1N	n	n	n	n	42	n
COc1cccc(S(=O)(=O)N(C)C[C@H]2Oc3cc(C#CCC(C)C)ccc3S(=O)(=O)N([C@@H](C)CO)C[C@H]2C)c1	x	x	71.3[16.7 µM]	x	n	x
OCCN1CCN(CC(O)COc2ccc(Cl)cc2)CC1 (configuration not stated)	x	n	x	n	x	n
CCOC(=O)[C@]12CCCC=C1N(CCc1ccc(OC)c(OC)c1)C(=O)[C@H](CC(=O)NCc1ccccc1)C2	x	x	n	x	x	x
CC(Oc1ccc2c3c(c(=O)oc2c1)CCCC3)C(=O)NCc1cccnc1 (configuration not stated)	n	n	n	n	48	n
O=C(N[C@@H]1CC[C@H](CCNS(=O)(=O)c2cccc(Cl)c2)O[C@H]1CO)c1ccncc1	x	x	n	x	n	x
CCOC(=O)c1cnc(SCC(=O)OCC(=O)N(CC)C2CCS(=O)(=O)C2)nc1N (configuration not stated)	n	n	x	n	n	n
Cc1ccc(/C=C2/CNC/C(=C/c3ccc(C)cc3)C2=O)cc1	x	x	66	x	n	n
O=c1[nH]cccc1-c1nc2ccccc2[nH]1	72	n	n	n	n	n
O=C(C[C@H]1CC[C@@H](NC(=O)C2CCC2)[C@H](CO)O1)NCc1ccccc1Cl	x	x	n	x	n	x
Cc1ccc(S(=O)(=O)Nc2c3ccccc3nc(=O)n2-c2ccccc2)cc1	n	n	x	n	59	n
Cc1noc(C)c1S(=O)(=O)N(C)C[C@@H]1Oc2ccc(NC(=O)NC3CCCCC3)cc2CC(=O)N([C@H](C)CO)C[C@@H]1C	x	x	78[16.7 µM]	x	n	x
CCCCCCCCN1C(=O)[C@H](CC(=O)NCc2cccc3ccccc23)C[C@@]2(C(=O)OC)CC(C)(C)CC=C12	x	x	58	x	n	x
CCn1c(COc2ccc(C)cc2)nnc1SCC(=O)Nc1cc(OC)ccc1OC	n	n	58	n	x	n
CCN1[C@@H]2c3ccc(-c4cccc(F)c4)c(=O)n3C[C@H]1[C@H](CO)[C@H]2C(=O)N(C)C	x	x	x	x	n	x
c1ccc(CNc2ncnc3scc(-c4cccs4)c23)nc1	56.8	n	n	n	n	n
C[C@@H]1CCCCO[C@H](CN(C)Cc2ccc(C(F)(F)F)cc2)[C@H](C)CN([C@@H](C)CO)C(=O)c2cc(NC(=O)CCCN(C)C)ccc2O1	x	x	n	x	n	x
CCOc1ccc(-c2cccc(NS(=O)(=O)c3ccccc3[N+](=O)[O-])c2)nn1	n	n	94	n	n	n
C[C@@H]1CN([C@H](C)CO)C(=O)CCCn2cc(nn2)CO[C@@H]1CN(C)S(=O)(=O)c1ccc(-c2ccccc2)cc1	x	x	x	x	n	x
C[n+]1c2n(c3ccccc31)N=C(c1cc(C(C)(C)C)c(O)c(C(C)(C)C)c1)CS2	n	n	u	n	301	n
CCOC(=O)c1[nH]c2cc(OC)c(OC)cc2c1NC(=O)c1ccc2c(c1)OCO2	n	n	n	n	69	n
Cc1ccc(NC2=C/C(=N/S(=O)(=O)c3cccs3)c3ccccc3C2=O)cc1	n	n	74	n	x	n
C[C@@H]1CN([C@@H](C)CO)C(=O)c2cc(NC(=O)Nc3ccccc3)ccc2O[C@@H](C)CCCCO[C@@H]1CN(C)C(=O)C1CCCCC1	x	x	n	x	n	x
COc1ccc(C2CC(c3ccc(OC)c(OC)c3)=NN2C(=O)c2ccccc2)cc1 (configuration not stated)	n	n	n	n	67	n
COc1ccccc1N1CCN(C(=O)CSc2nnc3n2C(C)(C)Cc2ccccc2-3)CC1	x	n	74	x	n	n
SMILES	GSK3 alpha inh	GSK3B inh	HIV Env fusion	STK33 inh	INS-1E GSIS act	CDK5 inh
N#C/C(=C/c1ccc(Sc2nc3ccccc3[nH]2)o1)c1cccc(Br)c1	n	n	x	n	x	n
Cc1ccccc1S(=O)(=O)N1C[C@H](O)COC[C@H]2O[C@@H](CC(=O)NCc3ccccc3Cl)CC[C@@H]21	x	x	57[16.7 µM]	x	n	x
COCCN(C(=O)COC(=O)Cc1c(C)nc2ccccc2c1C)c1c(N)n(CC(C)C)c(=O)[nH]c1=O	n	x	n	n	x	n
C[C@@H]1CN([C@H](C)CO)C(=O)c2cc(Br)cnc2O[C@H]1CN(C)C(=O)Nc1ccccc1	x	x	n	x	n	x
Cc1ccc(S(=O)(=O)N2C[C@@H]3CCCC[C@@H]3[C@@H](C)[C@H]2c2cn(Cc3ccccc3)c3ncccc23)cc1	x	x	70	x	n	n
Cc1noc(C)c1NC(=O)Nc1cccc2c1O[C@H](CN(C)Cc1ccncc1)[C@H](C)CN([C@H](C)CO)C2=O	x	x	n	x	n	x
COc1ccc2c3c([nH]c2c1)[C@@H](CO)N(C(=O)C1CCCCC1)CC31CN(Cc2nccs2)C1	x	x	x	x	n	x
O=c1c2ccccc2oc2ccc(NCCCN3CCOCC3)cc12	n	n	n	50	x	n
N#Cc1ccc(-c2ccc3c(c2)[C@H]2[C@H](CCN2C(=O)C2CCCCC2)[C@H](CO)N3)cc1	x	x	x	x	n	x
CCSc1nc2cc(OC)c(OC)cc2c(=O)n1CC	n	n	x	n	69	n
CCCn1c(SCC(=O)NCCCN2CCCC2=O)nc2ccccc2c1=O	n	x	x	n	n	n
O=S(=O)(c1ccc(Cl)cc1)N1CCCC(c2nc(-c3ccc(F)cc3)no2)C1 (configuration not stated)	n	x	n	n	n	n
COc1ccc(NC(=O)C(Cl)=C(Cl)Cl)cn1	x	n	n	x	n	n
O=C(NCC[C@@H]1CC[C@H](NS(=O)(=O)c2ccccc2F)[C@@H](CO)O1)c1ccc(F)cc1	x	x	n	x	n	x
COc1ccc2nc(C)cc(SCC(=O)NNC(=O)COc3ccccc3)c2c1	n	n	n	n	x	n
COc1ccc(-c2c(C)nn3c(C(F)(F)F)cc(C)nc23)cc1	x	x	87.1	x	x	x
COCc1cc(C)nc(OCC(=O)N/N=C/c2ccc(-c3cc([N+](=O)[O-])ccc3C)o2)c1C#N	n	n	64	n	x	n
C[C@@H]1CN([C@@H](C)CO)C(=O)c2cccc(NS(=O)(=O)c3ccc(Cl)cc3)c2O[C@@H]1CN(C)S(=O)(=O)c1ccc(F)cc1	x	x	n	x	x	x
C=CCN=C1NC(c2ccc(Cl)cc2)C(C(=O)OC)=C(C)N1Cc1cccc(C(F)(F)F)c1 (configuration not stated)	x	x	59.8	x	n	x
Cc1cccc(NC(=O)c2nc[nH]c2C(=O)NCCCCNC(=O)c2[nH]cnc2C(=O)Nc2cccc(C)c2)c1	n	x	69.9	n	n	n
O=C(Nc1ccc(CN2CCOCC2)cc1)c1ccc(Cl)cc1	n	n	n	n	n	n
CCCCCCCCCn1ccc(=N)cc1	n	n	79	n	n	n
COc1ccc2c(c1)CCc1c(C(=O)NCc3ccc(Cl)cc3)noc1-2	n	n	n	n	n	n
C=CCn1c(SCC(=O)c2cccs2)nc2sc(CC)cc2c1=O	n	n	88	n	x	n
